Results as given in ChEMBL document CHEMBL1955776, “Synthesis and biological evaluation of sulfonyl acrylonitriles as novel inhibitors to peritoneal carcinomatosis” (Bioorg Med Chem Lett, 2012).
Activity calls are given as the source filed them. The calls are words filed in the database; no cut-off is given here.

Key:
A2780 [1] = assay: Antitumor activity against human A2780 cells co-cultured with mesothelial cell monolayers using D-luciferin as substrate at 10 uM by firefly luciferase reporter gene assay relative to control; assay type: functional
How it was run: (§1)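 Luciferase-tagged cancer cells were treated in suspension at a final 10 μM, then overlaid on confluent mesothelial monolayers. Adherent surviving cells were read by D-luciferin bioluminescence, taken as living cell number. Efficacy = luminescence with analog / luminescence with DMSO; mean ± SEM, n = 3.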

SK-OV-3 [2] = assay: Antitumor activity against human SKOV3 cells co-cultured with mesothelial cell monolayers using D-luciferin as substrate at 10 uM by firefly luciferase reporter gene assay relative to control; assay type: functional; how it was run: as §1
[3] = Antitumor activity against human SU86 cells co-cultured with mesothelial cell monolayers using D-luciferin as substrate at 10 uM by firefly luciferase reporter gene assay relative to control; assay type: functional; how it was run: as §1
BXPC-3 [4] = assay: Antitumor activity against human BxPC3 cells co-cultured with mesothelial cell monolayers using D-luciferin as substrate at 10 uM by firefly luciferase reporter gene assay relative to control; assay type: functional; how it was run: as §1
A2780 [5] = assay: Antitumor activity against human A2780 cells xenografted in nu/nu mouse peritoneal carcinomatosis model assessed as inhibition of intraperitoneal implantation at 5 mg/kg, ip administered every 3 days for 14 days by luciferase reporter gene assay; assay type: functional, organism-based; parameters: dose 5 mg/kg
How it was run: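 Athymic 5-week-old female nu/nu mice were randomized to 5 mg/kg drug IP or an equal volume of vehicle (4:1 PEG400:EtOH), given 4 h before IP injection of 1.5 × 10^6 A2780-luc cells, then every three days for 14 days. Implants were imaged weekly by bioluminescence after IP D-luciferin. Day-14 abdominal signal was compared with vehicle controls.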

BXPC-3 [6] = assay: Antitumor activity against human BxPC3 cells co-cultured with mesothelial cell monolayers by firefly luciferase reporter gene assay; assay type: functional, cell-based
How it was run: (§2)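 Co-culture implantation model: cancer cells carrying a constitutive firefly luciferase plasmid were held in suspension with analog, then overlaid on confluent mesothelial cell monolayers. Cells that adhered and survived were read by bioluminescence with D-luciferin. IC50 values came from concentration–response runs and are reported as mean ± SEM.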

SK-OV-3 [7] = assay: Antitumor activity against human SKOV3 cells co-cultured with mesothelial cell monolayers by firefly luciferase reporter gene assay; assay type: functional, cell-based; how it was run: as §2
Mus musculus = assay: Toxicity in human A2780 cells xenografted nu/nu mouse at 5 mg/kg, ip administered every 3 days for 14 days; assay type: organism-based; parameters: dose 5 mg/kg, route intraperitoneal; conditions: in vivo
How it was run: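 Body weight was followed in athymic female nu/nu mice carrying IP A2780-luc cells and given 5 mg/kg IP in 4:1 PEG400:EtOH, starting 4 h before cell injection and repeated every three days over 14 days.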

SK-OV-3 [8] = assay: Induction of apoptosis in human SKOV3 cells co-cultured with mesothelial cell monolayers assessed as PARP cleavage at 7.5 uM after 5 hrs by Western blot analysis; assay type: functional, cell-based
A2780 [9] = assay: Antitumor activity against human A2780 cells co-cultured with mesothelial cell monolayers by firefly luciferase reporter gene assay; assay type: functional, cell-based; how it was run: as §2
[10] = Antitumor activity against human SU86 cells co-cultured with mesothelial cell monolayers by firefly luciferase reporter gene assay; assay type: functional, cell-based; how it was run: as §2
[11] = target: CASP8 and FADD-like apoptosis regulator (Homo sapiens) (UniProt O15519); assay: Inhibition of cFLIP-L in human A2780 cells assessed as restoration of death receptor signaling-mediated apoptosis; assay type: cell-based
Chain of CASP8 and FADD-like apoptosis regulator (Homo sapiens) (O15519 whole entry, looked up): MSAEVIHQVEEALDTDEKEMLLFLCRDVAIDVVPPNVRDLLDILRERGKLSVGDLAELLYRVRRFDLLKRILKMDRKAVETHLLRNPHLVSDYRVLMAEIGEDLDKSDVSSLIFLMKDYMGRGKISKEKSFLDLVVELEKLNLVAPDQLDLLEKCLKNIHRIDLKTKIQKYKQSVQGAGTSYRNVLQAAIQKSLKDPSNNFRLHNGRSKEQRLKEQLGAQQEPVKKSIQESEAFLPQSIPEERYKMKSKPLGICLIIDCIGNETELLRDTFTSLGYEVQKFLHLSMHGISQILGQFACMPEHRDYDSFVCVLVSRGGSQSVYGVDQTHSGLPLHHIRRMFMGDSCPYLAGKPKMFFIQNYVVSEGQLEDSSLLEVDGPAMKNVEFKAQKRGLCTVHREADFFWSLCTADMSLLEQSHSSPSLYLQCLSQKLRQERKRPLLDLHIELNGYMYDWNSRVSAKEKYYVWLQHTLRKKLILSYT

[12] = target: CASP8 and FADD-like apoptosis regulator (Homo sapiens) (UniProt O15519); assay: Inhibition of cFLIP-L in human BxPC3 cells assessed as restoration of death receptor signaling-mediated apoptosis; assay type: cell-based; conditions: BXPC-3
[13] = target: CASP8 and FADD-like apoptosis regulator (Homo sapiens) (UniProt O15519); assay: Inhibition of cFLIP-L in human SU86 cells assessed as restoration of death receptor signaling-mediated apoptosis; assay type: cell-based
[14] = target: CASP8 and FADD-like apoptosis regulator (Homo sapiens) (UniProt O15519); assay: Inhibition of cFLIP-L in human SKOV3 cells assessed as restoration of death receptor signaling-mediated apoptosis; assay type: cell-based; conditions: SK-OV-3

`C/C=C/S(=O)(=O)c1ccc(C(C)(C)C)cc1` showed a Ratio (A2780 [1]) of 1.15, a Ratio (SK-OV-3 [2]) of 1.08 and a Ratio [3] of 0.99. For the same compound, the Ratio (BXPC-3 [4]) was 0.99.

For `CC(C)(C)c1ccc(S(=O)(=O)/C=C/c2ccccc2)cc1`, the Ratio (A2780 [1]) was 1.13, the Ratio (SK-OV-3 [2]) was 1.17 and the Ratio [3] was 0.97. For the same compound, the Ratio (BXPC-3 [4]) was 1.01.

In the case of `CC(C)(C(=O)Nc1ccccc1)c1ccc(S(=O)(=O)/C=C/C#N)cc1`, the inhibition (A2780 [5]) is reported as “Active”, the IC50 (BXPC-3 [6]) is reported as 4.1 µM and the IC50 (SK-OV-3 [7]) is reported as 9.9 µM. For the same compound, the Activity (Mus musculus) was “Non-toxic”, the Activity (SK-OV-3 [8]) was “Active” and the IC50 (A2780 [9]) was 2.7 µM. For the same compound, the Ratio (A2780 [1]) was 0.17, the Ratio (SK-OV-3 [2]) was 0.55 and the Ratio [3] was 0.52. For the same compound, the IC50 [10] was 7.5 µM and the Ratio (BXPC-3 [4]) was 0.22.

With `COc1cccc(NC(=O)C(C)(C)c2ccc(S(=O)(=O)/C=C/C#N)cc2)c1` the IC50 (BXPC-3 [6]) was 4.1 µM, the IC50 (SK-OV-3 [7]) was 10.9 µM and the Activity (SK-OV-3 [8]) was “Active”. For the same compound, the IC50 (A2780 [9]) was 2.4 µM, the Ratio (A2780 [1]) was 0.55 and the Ratio (SK-OV-3 [2]) was 0.98. The Ratio [3] was 0.65, the IC50 [10] was 7.3 µM and the Ratio (BXPC-3 [4]) was 0.62.

Compound `CCOC(=O)/C=C/S(=O)(=O)c1ccc(C(C)(C)C)cc1` has a Ratio (A2780 [1]) of 0.39, a Ratio (SK-OV-3 [2]) of 0.67 and a Ratio [3] of 0.52. It also gave a Ratio (BXPC-3 [4]) of 0.2.

Compound `C#CCNC(=O)C(C)(C)c1ccc(S(=O)(=O)/C=C/C#N)cc1` has a Ratio (A2780 [1]) of 0.63, a Ratio (SK-OV-3 [2]) of 0.93 and a Ratio [3] of 0.65. The Ratio (BXPC-3 [4]) was 0.64.

For `CC(C)(C(=O)NCc1ccccn1)c1ccc(S(=O)(=O)/C=C/C#N)cc1`, the Ratio (A2780 [1]) was 0.05, the Ratio (SK-OV-3 [2]) was 0.47 and the Ratio [3] was 0.29. It also gave a Ratio (BXPC-3 [4]) of 0.24.

With `CC(C)(C)c1ccc(S(=O)(=O)/C=C/C#N)cc1` [BAY-11-7085] the inhibition (A2780 [5]) was “Active”, the IC50 (BXPC-3 [6]) was 3.7 µM and the IC50 (SK-OV-3 [7]) was 7.6 µM. The Activity (Mus musculus) was “Non-toxic”, the inhibition [11] was “Active” and the Activity (SK-OV-3 [8]) was “Active”. For the same compound, the IC50 (A2780 [9]) was 2.6 µM, the Ratio (A2780 [1]) was 0.04 and the inhibition [12] was “Active”. For the same compound, the Ratio (SK-OV-3 [2]) was 0.32, the inhibition [13] was “Active” and the Ratio [3] was 0.13. For the same compound, the IC50 [10] was 5.9 µM, the inhibition [14] was “Active” and the Ratio (BXPC-3 [4]) was 0.07.

In the case of `CC(C)(C(=O)N1CCOCC1)c1ccc(S(=O)(=O)/C=C/C#N)cc1`, the Ratio (A2780 [1]) is reported as 0.66, the Ratio (SK-OV-3 [2]) is reported as 1.01 and the Ratio [3] is reported as 0.94. The Ratio (BXPC-3 [4]) was 0.85.

In the case of `CC(C)(C(=O)N1CCCCC1)c1ccc(S(=O)(=O)/C=C/C#N)cc1`, the Ratio (A2780 [1]) is reported as 0.08, the Ratio (SK-OV-3 [2]) is reported as 0.51 and the Ratio [3] is reported as 0.51. For the same compound, the Ratio (BXPC-3 [4]) was 0.25.

For `CC(C)(C(=O)O)c1ccc(S(=O)(=O)/C=C/C#N)cc1`, the Ratio (A2780 [1]) was 1.08, the Ratio (SK-OV-3 [2]) was 1.07 and the Ratio [3] was 0.89. The Ratio (BXPC-3 [4]) was 0.92.

In the case of `CC(C)(C)c1ccc(S/C=C/C#N)cc1`, the inhibition (A2780 [5]) is reported as “inactive”, the Activity (Mus musculus) is reported as “Non-toxic” and the Ratio (A2780 [1]) is reported as 1.06. For the same compound, the Ratio (SK-OV-3 [2]) was 0.92, the Ratio [3] was 1.03 and the Ratio (BXPC-3 [4]) was 1.08.

`C=CS(=O)(=O)c1ccc(C(C)(C)C)cc1` gave a Ratio (A2780 [1]) of 1.16, a Ratio (SK-OV-3 [2]) of 1.05 and a Ratio [3] of 0.8. For the same compound, the Ratio (BXPC-3 [4]) was 0.84.

`CN1CCN(C(=O)C(C)(C)c2ccc(S(=O)(=O)/C=C/C#N)cc2)CC1` showed a Ratio (A2780 [1]) of 0.95, a Ratio (SK-OV-3 [2]) of 1.09 and a Ratio [3] of 0.95. The Ratio (BXPC-3 [4]) was 0.98.

With `CC(C)(C)c1ccc(S(=O)(=O)/C=C/C(N)=O)cc1` the Ratio (A2780 [1]) was 0.77, the Ratio (SK-OV-3 [2]) was 0.5 and the Ratio [3] was 0.59. It also gave a Ratio (BXPC-3 [4]) of 0.44.

For `CC(C)CNC(=O)C(C)(C)c1ccc(S(=O)(=O)/C=C/C#N)cc1`, the inhibition (A2780 [5]) was “Active”, the IC50 (BXPC-3 [6]) was 4.2 µM and the IC50 (SK-OV-3 [7]) was 12.9 µM. The Activity (Mus musculus) was “Non-toxic”, the Activity (SK-OV-3 [8]) was “Active” and the IC50 (A2780 [9]) was 3.3 µM. It also gave a Ratio (A2780 [1]) of 0.05, a Ratio (SK-OV-3 [2]) of 0.47 and a Ratio [3] of 0.29. For the same compound, the IC50 [10] was 7.6 µM and the Ratio (BXPC-3 [4]) was 0.24.

Work on `CC(C)(C(=O)NC1CCCCC1)c1ccc(S(=O)(=O)/C=C/C#N)cc1` yielded a Ratio (A2780 [1]) of 0.2, a Ratio (SK-OV-3 [2]) of 0.6 and a Ratio [3] of 0.43. For the same compound, the Ratio (BXPC-3 [4]) was 0.22.

For `CC(C)(C(=O)NCc1ccc(Cl)cc1)c1ccc(S(=O)(=O)/C=C/C#N)cc1`, the IC50 (BXPC-3 [6]) was 4.1 µM, the IC50 (SK-OV-3 [7]) was 11.4 µM and the Activity (SK-OV-3 [8]) was “Active”. It also gave an IC50 (A2780 [9]) of 3.4 µM, a Ratio (A2780 [1]) of 0.15 and a Ratio (SK-OV-3 [2]) of 0.63. It also gave a Ratio [3] of 0.43, an IC50 [10] of 8.7 µM and a Ratio (BXPC-3 [4]) of 0.27.
